Source: ChEMBL document CHEMBL2331221, “Potent elastase inhibitors from cyanobacteria: structural basis and mechanisms mediating cytoprotective and anti-inflammatory effects in bronchial epithelial cells” (J Med Chem, 2013)
The source made the active and inactive calls. The calls are words filed in the database; no cut-off is given here.

Tests used:
[1] = target: Dipeptidyl peptidase 4 (Homo sapiens) (UniProt P27487); experiment: Inhibition of DPP4 (unknown origin) using H-GP-AMC substrate assessed as residual activity at 10 uM incubated for 15 mins prior to substrate addition measured for 2 hrs
Sequence of Dipeptidyl peptidase 4 (Homo sapiens) (P27487 whole entry, looked up): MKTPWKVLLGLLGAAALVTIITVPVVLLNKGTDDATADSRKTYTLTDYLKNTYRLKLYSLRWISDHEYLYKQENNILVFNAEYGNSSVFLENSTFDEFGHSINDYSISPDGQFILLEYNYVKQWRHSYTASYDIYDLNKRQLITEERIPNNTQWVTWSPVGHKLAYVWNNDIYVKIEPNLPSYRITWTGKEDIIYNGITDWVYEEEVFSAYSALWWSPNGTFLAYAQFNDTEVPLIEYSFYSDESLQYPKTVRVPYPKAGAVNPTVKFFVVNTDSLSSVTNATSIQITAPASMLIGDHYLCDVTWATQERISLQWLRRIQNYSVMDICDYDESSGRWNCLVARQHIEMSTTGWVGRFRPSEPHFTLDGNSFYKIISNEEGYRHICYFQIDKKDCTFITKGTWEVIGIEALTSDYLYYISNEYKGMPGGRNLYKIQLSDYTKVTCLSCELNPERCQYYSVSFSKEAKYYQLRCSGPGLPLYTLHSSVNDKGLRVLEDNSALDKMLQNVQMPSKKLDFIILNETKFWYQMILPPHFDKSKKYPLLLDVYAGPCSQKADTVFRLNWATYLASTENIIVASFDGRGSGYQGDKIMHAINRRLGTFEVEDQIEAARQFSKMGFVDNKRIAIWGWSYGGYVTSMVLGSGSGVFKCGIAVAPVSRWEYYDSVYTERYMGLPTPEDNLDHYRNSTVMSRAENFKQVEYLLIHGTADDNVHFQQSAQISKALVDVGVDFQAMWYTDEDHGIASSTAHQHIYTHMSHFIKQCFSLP
Outline: (§1)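 Protease panel screen: enzyme and test inhibitor preincubated 15 min in the enzyme's reaction buffer, then substrate added. Reaction followed for 2 h, and activity was taken from the initial linear portion of the progress-curve slope. Enzyme, substrate, buffer and detection conditions for each target are given only in the paper's supporting table.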

[2] = target: Matrix metalloproteinase-9 (Homo sapiens) (UniProt P14780); experiment: Inhibition of MMP9 (unknown origin) using (5-FAM/QXLTM) FRET peptide substrate assessed as residual activity at 10 uM incubated for 15 mins prior to substrate addition measured for 2 hrs
Outline: (§2)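 Protease panel screen: enzyme and inhibitor preincubated 15 min in reaction buffer, then substrate added; reaction followed for 2 h and the initial linear part of the progress curve used for activity. Enzyme, substrate, buffer and detection details are given only in a supporting table.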

[3] = target: Pro-cathepsin H (Homo sapiens) (UniProt P09668); experiment: Inhibition of Cathepsin H (unknown origin) using R-AMC substrate assessed as residual activity at 10 uM incubated for 15 mins prior to substrate addition measured for 2 hrs; outline: as §1
[4] = target: Plasminogen (Homo sapiens) (UniProt P00747); experiment: Inhibition of Plasmin (unknown origin) using H-D-CHA -Ala-Arg-AMC.2AcOH substrate assessed as residual activity at 10 uM incubated for 15 mins prior to substrate addition measured for 2 hrs; outline: as §2
Sequence of Plasminogen (Homo sapiens) (P00747 97-580 limits assumed): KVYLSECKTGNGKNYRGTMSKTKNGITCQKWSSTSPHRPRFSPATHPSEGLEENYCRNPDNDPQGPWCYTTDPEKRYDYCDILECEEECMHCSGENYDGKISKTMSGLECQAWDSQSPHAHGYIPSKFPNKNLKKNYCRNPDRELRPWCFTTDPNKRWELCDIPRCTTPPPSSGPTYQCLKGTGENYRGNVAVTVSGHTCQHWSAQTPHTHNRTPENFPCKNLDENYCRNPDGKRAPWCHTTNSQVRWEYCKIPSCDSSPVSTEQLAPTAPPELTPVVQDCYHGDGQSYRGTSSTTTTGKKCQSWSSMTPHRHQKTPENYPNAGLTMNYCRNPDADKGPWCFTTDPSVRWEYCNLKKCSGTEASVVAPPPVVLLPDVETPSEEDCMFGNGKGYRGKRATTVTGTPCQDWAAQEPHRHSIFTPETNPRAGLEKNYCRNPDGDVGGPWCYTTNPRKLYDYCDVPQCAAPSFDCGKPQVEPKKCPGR
Sequence of Plasminogen (Homo sapiens) (P00747 581-810 limits assumed): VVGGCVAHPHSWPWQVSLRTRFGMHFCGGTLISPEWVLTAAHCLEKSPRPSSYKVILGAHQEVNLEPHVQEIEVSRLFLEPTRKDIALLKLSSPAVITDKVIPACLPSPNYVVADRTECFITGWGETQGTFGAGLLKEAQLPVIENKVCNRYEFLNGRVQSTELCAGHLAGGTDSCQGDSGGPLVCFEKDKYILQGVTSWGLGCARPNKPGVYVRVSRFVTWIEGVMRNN

Kallikrein-12 = Kallikrein-12 (Homo sapiens, UniProt Q9UKR0); experiment: Inhibition of Kallikrein-12 (unknown origin) using VPR-AMC substrate incubated for 15 mins prior to substrate addition measured for 2 hrs; outline: as §1
Sequence of Kallikrein-12 (Q9UKR0 whole entry): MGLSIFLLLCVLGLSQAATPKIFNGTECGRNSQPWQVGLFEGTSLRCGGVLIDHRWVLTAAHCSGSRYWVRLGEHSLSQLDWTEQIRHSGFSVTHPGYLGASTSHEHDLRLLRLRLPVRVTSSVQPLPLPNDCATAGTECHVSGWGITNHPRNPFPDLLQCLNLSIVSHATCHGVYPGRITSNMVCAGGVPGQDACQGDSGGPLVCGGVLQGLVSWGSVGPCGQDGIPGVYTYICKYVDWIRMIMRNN

[5] = target: Interstitial collagenase (Homo sapiens) (UniProt P03956); experiment: Inhibition of MMP1 (unknown origin) using (5-FAM/QXLTM) FRET peptide substrate assessed as residual activity at 10 uM incubated for 15 mins prior to substrate addition measured for 2 hrs; outline: as §1
Homo sapiens = species on record: Homo sapiens; experiment: Inhibition of Thrombin alpha (unknown origin) using H-D-CHA -Ala-Arg-AMC.2AcOH substrate assessed as residual activity at 10 uM incubated for 15 mins prior to substrate addition measured for 2 hrs; outline: as §2
[6] = target: Cathepsin E (Homo sapiens) (UniProt P14091); experiment: Inhibition of Cathepsin E (unknown origin) using MCA-KPILFFRLK(Dnp)-D-R-NH2 substrate assessed as residual activity at 10 uM incubated for 15 mins prior to substrate addition measured for 2 hrs; outline: as §1
Sequence of Cathepsin E (Homo sapiens) (P14091 whole entry): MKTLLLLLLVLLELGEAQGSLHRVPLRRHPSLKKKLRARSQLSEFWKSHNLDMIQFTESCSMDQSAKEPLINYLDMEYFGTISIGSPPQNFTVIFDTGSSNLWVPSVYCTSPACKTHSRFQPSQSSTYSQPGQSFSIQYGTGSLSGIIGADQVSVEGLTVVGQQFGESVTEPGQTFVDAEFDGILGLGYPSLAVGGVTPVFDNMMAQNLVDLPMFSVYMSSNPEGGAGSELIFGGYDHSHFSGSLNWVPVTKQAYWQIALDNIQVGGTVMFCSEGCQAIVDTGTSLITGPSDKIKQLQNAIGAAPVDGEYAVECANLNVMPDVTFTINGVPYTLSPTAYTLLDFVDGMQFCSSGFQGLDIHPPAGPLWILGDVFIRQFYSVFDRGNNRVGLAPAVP

[7] = target: T1, Neutrophil elastase (Homo sapiens) (UniProt P08246); settings: BEAS2B, 100 uM
T1 sequence (whole entry): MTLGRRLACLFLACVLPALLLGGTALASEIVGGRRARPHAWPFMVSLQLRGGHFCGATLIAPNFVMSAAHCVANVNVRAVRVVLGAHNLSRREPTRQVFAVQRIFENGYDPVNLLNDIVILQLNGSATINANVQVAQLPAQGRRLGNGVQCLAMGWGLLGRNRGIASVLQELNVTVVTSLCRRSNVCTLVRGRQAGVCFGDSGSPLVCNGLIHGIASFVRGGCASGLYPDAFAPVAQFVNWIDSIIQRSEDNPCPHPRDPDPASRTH

[8] = target: Collagenase 3 (Homo sapiens) (UniProt P45452); experiment: Inhibition of MMP13 (unknown origin) using (5-FAM/QXLTM) FRET peptide substrate assessed as residual activity at 10 uM incubated for 15 mins prior to substrate addition measured for 2 hrs; outline: as §1
[9] = target: Plasma kallikrein (Homo sapiens) (UniProt P03952); experiment: Inhibition of Plasma Kallikrein (unknown origin) using Z-FR-AMC substrate assessed as residual activity at 10 uM incubated for 15 mins prior to substrate addition measured for 2 hrs; outline: as §2
Cathepsin G = Cathepsin G (Homo sapiens, UniProt P08311); experiment: Inhibition of Cathepsin G (unknown origin) using Suc-AAPF-AMC substrate incubated for 15 mins prior to substrate addition measured for 2 hrs; outline: as §1
Sequence of Cathepsin G (P08311 whole entry): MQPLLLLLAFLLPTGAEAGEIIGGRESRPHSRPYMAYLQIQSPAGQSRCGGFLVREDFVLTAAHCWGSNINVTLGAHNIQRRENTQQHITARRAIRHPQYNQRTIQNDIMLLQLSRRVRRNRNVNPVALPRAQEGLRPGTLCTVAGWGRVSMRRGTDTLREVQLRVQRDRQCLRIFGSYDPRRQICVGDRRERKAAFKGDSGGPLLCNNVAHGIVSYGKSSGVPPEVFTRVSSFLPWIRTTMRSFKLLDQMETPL

[10] = target: Dipeptidyl peptidase 1 (Homo sapiens) (UniProt P53634); experiment: Inhibition of Cathepsin C (unknown origin) using Z-FR-AMC substrate assessed as residual activity at 10 uM incubated for 15 mins prior to substrate addition measured for 2 hrs; outline: as §1
[11] = target: Coagulation factor X (Homo sapiens) (UniProt P00742); experiment: Inhibition of Factor-10a (unknown origin) using CH3SO2-D-CHA-Gly-Arg-AMC-AcOH substrate assessed as residual activity at 10 uM incubated for 15 mins prior to substrate addition measured for 2 hrs; outline: as §1
Sequence of Coagulation factor X (Homo sapiens) (P00742 41-179 limits assumed): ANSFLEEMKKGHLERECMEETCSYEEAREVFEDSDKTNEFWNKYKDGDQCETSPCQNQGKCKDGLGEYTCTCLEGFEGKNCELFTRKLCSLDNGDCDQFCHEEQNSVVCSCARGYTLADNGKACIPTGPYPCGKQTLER
Sequence of Coagulation factor X (Homo sapiens) (P00742 235-488 limits assumed): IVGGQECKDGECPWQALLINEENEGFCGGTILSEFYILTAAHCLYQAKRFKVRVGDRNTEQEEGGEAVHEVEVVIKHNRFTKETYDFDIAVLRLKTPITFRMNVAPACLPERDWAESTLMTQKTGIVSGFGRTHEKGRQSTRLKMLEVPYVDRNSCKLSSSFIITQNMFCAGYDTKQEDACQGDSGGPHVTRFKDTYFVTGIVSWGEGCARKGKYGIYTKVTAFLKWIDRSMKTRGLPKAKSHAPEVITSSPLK

[12] = target: Neutrophil collagenase (Homo sapiens) (UniProt P22894); experiment: Inhibition of MMP8 (unknown origin) using (5-FAM/QXLTM) FRET peptide substrate assessed as residual activity at 10 uM incubated for 15 mins prior to substrate addition measured for 2 hrs; outline: as §2
Sequence of Neutrophil collagenase (Homo sapiens) (P22894 101-467 limits assumed): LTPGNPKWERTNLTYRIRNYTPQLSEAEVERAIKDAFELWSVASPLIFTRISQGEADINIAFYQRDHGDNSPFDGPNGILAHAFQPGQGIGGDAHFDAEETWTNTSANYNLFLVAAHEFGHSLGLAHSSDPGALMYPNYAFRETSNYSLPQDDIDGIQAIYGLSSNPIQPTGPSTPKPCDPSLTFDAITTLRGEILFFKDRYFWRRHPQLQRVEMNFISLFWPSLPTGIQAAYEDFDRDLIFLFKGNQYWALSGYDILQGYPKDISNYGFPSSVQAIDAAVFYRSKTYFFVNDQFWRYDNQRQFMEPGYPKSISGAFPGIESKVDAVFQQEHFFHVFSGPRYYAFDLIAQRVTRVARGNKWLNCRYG

[13] = target: Stromelysin-3 (Homo sapiens) (UniProt P24347); experiment: Inhibition of MMP11 (unknown origin) using (5-FAM/QXLTM) FRET peptide substrate assessed as residual activity at 10 uM incubated for 15 mins prior to substrate addition measured for 2 hrs; outline: as §1
Sequence of Stromelysin-3 (Homo sapiens) (P24347 whole entry, the tested form may be a part): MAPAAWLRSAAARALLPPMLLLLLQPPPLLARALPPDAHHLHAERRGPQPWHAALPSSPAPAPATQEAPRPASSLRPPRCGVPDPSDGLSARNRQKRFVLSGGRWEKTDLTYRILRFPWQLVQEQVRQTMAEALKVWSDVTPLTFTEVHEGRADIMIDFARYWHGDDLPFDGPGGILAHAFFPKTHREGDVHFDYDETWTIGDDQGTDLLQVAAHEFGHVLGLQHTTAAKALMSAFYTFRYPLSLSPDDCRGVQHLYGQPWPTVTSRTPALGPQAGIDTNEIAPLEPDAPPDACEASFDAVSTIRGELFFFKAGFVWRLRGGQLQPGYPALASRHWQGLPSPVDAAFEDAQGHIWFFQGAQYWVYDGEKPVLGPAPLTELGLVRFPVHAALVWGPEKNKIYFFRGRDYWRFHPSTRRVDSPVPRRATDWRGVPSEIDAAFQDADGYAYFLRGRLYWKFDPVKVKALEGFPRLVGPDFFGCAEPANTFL

[14] = target: Disintegrin and metalloproteinase domain-containing protein 17 (Homo sapiens) (UniProt P78536); experiment: Inhibition of TACE (unknown origin) using MCA-PLAQAV-Dpa-RSSSR-NH2 substrate assessed as residual activity at 10 uM incubated for 15 mins prior to substrate addition measured for 2 hrs; outline: as §2
Sequence of Disintegrin and metalloproteinase domain-containing protein 17 (Homo sapiens) (P78536 whole entry, the tested form may be a part): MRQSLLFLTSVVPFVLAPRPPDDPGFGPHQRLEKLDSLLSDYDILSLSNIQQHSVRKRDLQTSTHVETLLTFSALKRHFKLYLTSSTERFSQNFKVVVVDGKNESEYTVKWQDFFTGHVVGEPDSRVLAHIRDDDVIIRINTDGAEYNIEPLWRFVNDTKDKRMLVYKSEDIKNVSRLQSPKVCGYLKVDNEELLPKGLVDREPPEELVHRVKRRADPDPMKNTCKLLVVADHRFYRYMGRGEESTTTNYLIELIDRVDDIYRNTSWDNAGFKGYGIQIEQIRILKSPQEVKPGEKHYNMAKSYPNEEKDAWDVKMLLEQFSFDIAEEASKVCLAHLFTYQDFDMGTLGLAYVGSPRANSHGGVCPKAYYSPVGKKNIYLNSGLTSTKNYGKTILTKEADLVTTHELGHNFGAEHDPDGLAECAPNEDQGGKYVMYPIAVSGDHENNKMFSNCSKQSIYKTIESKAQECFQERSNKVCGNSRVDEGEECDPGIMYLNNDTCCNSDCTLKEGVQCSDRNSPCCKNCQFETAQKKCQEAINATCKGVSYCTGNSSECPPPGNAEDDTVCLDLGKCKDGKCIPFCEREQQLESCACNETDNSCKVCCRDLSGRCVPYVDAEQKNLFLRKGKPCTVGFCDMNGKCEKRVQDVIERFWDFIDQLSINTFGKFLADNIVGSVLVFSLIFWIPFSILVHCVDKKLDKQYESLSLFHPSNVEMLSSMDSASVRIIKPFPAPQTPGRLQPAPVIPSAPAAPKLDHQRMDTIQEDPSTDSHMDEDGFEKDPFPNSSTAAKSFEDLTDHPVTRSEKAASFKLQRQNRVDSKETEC

[15] = target: Disintegrin and metalloproteinase domain-containing protein 9 (Homo sapiens) (UniProt Q13443); experiment: Inhibition of ADAM9 (unknown origin) using MCA-PLAQAV-Dpa-RSSSR-[…] substrate assessed as residual activity at 10 uM incubated for 15 mins prior to substrate addition measured for 2 hrs; outline: as §1
[16] = target: T1, Neutrophil elastase (Homo sapiens); settings: 10 uM
[17] = target: Macrophage metalloelastase (Homo sapiens) (UniProt P39900); experiment: Inhibition of MMP12 (unknown origin) using (5-FAM/QXLTM) FRET peptide substrate assessed as residual activity at 10 uM incubated for 15 mins prior to substrate addition measured for 2 hrs; outline: as §1
Sequence of Macrophage metalloelastase (Homo sapiens) (P39900 106-470 limits assumed): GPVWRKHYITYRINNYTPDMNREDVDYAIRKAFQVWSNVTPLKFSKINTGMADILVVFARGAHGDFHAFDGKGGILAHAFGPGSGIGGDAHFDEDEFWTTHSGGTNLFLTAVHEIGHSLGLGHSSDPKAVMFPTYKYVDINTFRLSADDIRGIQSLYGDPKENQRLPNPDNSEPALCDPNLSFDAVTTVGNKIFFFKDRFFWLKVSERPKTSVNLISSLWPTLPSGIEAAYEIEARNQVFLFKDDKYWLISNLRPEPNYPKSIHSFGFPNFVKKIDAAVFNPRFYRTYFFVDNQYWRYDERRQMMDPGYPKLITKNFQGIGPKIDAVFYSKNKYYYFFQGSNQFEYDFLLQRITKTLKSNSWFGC

**Q.** `C/C=C1\NC(=O)[C@@H](NC(=O)[C@@H](NC(=O)[C@@H](COS(=O)(=O)[O-])OC)C(C)C)[C@@H](C)OC(=O)[C@H]([C@H](C)CC)NC(=O)[C@H](Cc2ccccc2)N(C)C(=O)[C@H](Cc2ccccc2)N2C(=O)[C@H](CC[C@H]2O)NC1=O.[Na+]` [Symplostatin 5] was tested. Which Activity [1] did it give?
**A.** 100%

**Q.** What about the Activity [2] of the same compound?
**A.** 100%

**Q.** What about the Activity [3] of the same compound?
**A.** 100%

**Q.** And the Activity [4]?
**A.** 100%

**Q.** And the IC50 (Kallikrein-12)?
**A.** < 10 µM

**Q.** And the Activity [5]?
**A.** 100%

**Q.** And the Activity (Homo sapiens)?
**A.** 100%

**Q.** And the Activity [6]?
**A.** 100%

**Q.** What about the inhibition [7] of the same compound?
**A.** inactive

**Q.** And the Activity [8]?
**A.** 100%

**Q.** And the Activity [9]?
**A.** 50%

**Q.** What about the IC50 (Cathepsin G) of the same compound?
**A.** < 10 µM

**Q.** What about the Activity [10] of the same compound?
**A.** 50%

**Q.** What about the Activity [11] of the same compound?
**A.** 100%

**Q.** And the Activity [12]?
**A.** 100%

**Q.** And the Activity [13]?
**A.** 100%

**Q.** And the Activity [14]?
**A.** 100%

**Q.** What about the Activity [15] of the same compound?
**A.** 100%

**Q.** What about the inhibition [16] of the same compound?
**A.** Active

**Q.** What about the Activity [17] of the same compound?
**A.** 100%
